For five compounds, inhibition results are on record in ChEMBL document CHEMBL1154968, “Tellimagrandin I, HCV invasion inhibitor from Rosae Rugosae Flos” (Bioorg Med Chem Lett, 2010).

The subject of series [1] is Hepatitis C virus. The experiment in a line: Antiviral activity against G envelope protein expressing HCV infected in HepG2 cells assessed as inhibition of viral invasion at 1 uM after 24 hrs by SEAP reporter gene assay. The conditions noted are these: HepG2, 24 h. Format: functional, Hepacivirus hominis. A digest of the protocol:
(§1)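 HepG2 cells seeded at 9.0 × 10⁴ cells/mL in DMEM with 10% FBS were grown 24 h at 37 °C under 5% CO₂. Samples in DMSO were diluted in medium (final DMSO 1.0%) and added 1 h before inoculation. After a further 24 h, supernatant SEAP activity was read by fluorescence.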
(A reporter such as luciferase makes a cellular process visible.)

Series [2] deals with Hepatitis C virus. The experiment in a line: Antiviral activity against G envelope protein expressing HCV infected in HepG2 cells assessed as inhibition of viral invasion at 10 uM after 24 hrs by SEAP reporter gene assay. The series is classed as functional, Hepacivirus hominis. The settings on record: HepG2, 24 h. Put shortly: as §1
For series [3], the system named is Hepatitis C virus. Nature of the series: Antiviral activity against E1 and E2 envelope protein expressing HCV infected in HepG2 cells assessed as inhibition of viral invasion at 1 uM after 24 hrs by SEAP reporter gene assay. The series is classed as functional, Hepacivirus hominis. The conditions noted are these: HepG2, 24 h. Put shortly:
as §1

For series [4], the system named is Hepatitis C virus. The experiment in a line: Antiviral activity against E1 and E2 envelope protein expressing HCV infected in HepG2 cells assessed as inhibition of viral invasion at 10 uM after 24 hrs by SEAP reporter gene assay. Format: functional, Hepacivirus hominis. The settings on record: HepG2, 24 h. A digest of the protocol:
as §1

In series [5] the test system is Hepatitis C virus. Nature of the series: Antiviral activity against G envelope protein expressing HCV infected in HepG2 cells assessed as inhibition of viral invasion at 3 uM after 24 hrs by SEAP reporter gene assay. Format: functional, Hepacivirus hominis. The conditions noted are these: HepG2, 24 h. A digest of the protocol: as §1
In series [6] the test system is Hepatitis C virus. The experiment in a line: Antiviral activity against E1 and E2 envelope protein expressing HCV infected in HepG2 cells assessed as inhibition of viral invasion at 3 uM after 24 hrs by SEAP reporter gene assay. Format: functional, Hepacivirus hominis. The settings on record: HepG2, 24 h. Put shortly:
as §1

Series [7] in a line: Growth inhibition of human HepG2 cells at 10 uM. The series is classed as cell-based. The conditions noted are these: read-out: GI.

As to `O=C(OC[C@H]1OC(O)[C@H](OC(=O)c2cc(O)c(O)c(O)c2)[C@@H](OC(=O)c2cc(O)c(O)c(O)c2)[C@@H]1OC(=O)c1cc(O)c(O)c(O)c1)c1cc(O)c(O)c(O)c1` (stereo not given in full), the inhibition at 1 µM turned out to be 16% in the series on Hepatitis C virus [1] and 9.1% with Hepatitis C virus [3]. Further, the inhibition at 10 µM with Hepatitis C virus [2] came to 51.2%; with Hepatitis C virus [4], 43.7%. Further, the inhibition at 3 µM in the series with Hepatitis C virus [5] is 40.7%; with Hepatitis C virus [6], 20.8%.
As for `O=C(O[C@@H]1O[C@@H]2COC(=O)c3cc(O)c(O)c(O)c3-c3c(cc(O)c(O)c3O)C(=O)O[C@H]2[C@H](OC(=O)c2cc(O)c(O)c(O)c2)[C@H]1OC(=O)c1cc(O)c(O)c(O)c1)c1cc(O)c(O)c(O)c1` [EUGENIIN], the inhibition at 1 µM in the series on Hepatitis C virus [1] is 17.2%; in the series with Hepatitis C virus [3], 18.4%. For the same compound, the figures for the inhibition at 10 µM in the series on Hepatitis C virus [2] and in the series on Hepatitis C virus [4] were 35.7% and 92.8%, respectively. Further, the inhibition at 3 µM was determined as 21.2% with Hepatitis C virus [5] and 51.3% in the series with Hepatitis C virus [6].
With `O=C1OC[C@H]2OC(O)[C@@H]3OC(=O)c4cc(O)c(O)c(O)c4-c4c(cc(O)c(O)c4O)C(=O)O[C@H]3[C@@H]2OC(=O)c2cc(O)c(O)c(O)c2-c2c1cc(O)c(O)c2O` (stereo not given in full) [PEDUNCULAGIN], the inhibition at 1 µM in the series on Hepatitis C virus [1] came out at 9.4%; in the series with Hepatitis C virus [3], 14.6%. In addition, the inhibition at 10 µM in the series with Hepatitis C virus [2] is 30.9%; in the series on Hepatitis C virus [4] it was 81.1%. The inhibition at 3 µM stood at 14.8% with Hepatitis C virus [5] and 58.8% in the series with Hepatitis C virus [6].
Take `O=C(OC[C@H]1O[C@@H](OC(=O)c2cc(O)c(O)c(O)c2)[C@H](OC(=O)c2cc(O)c(O)c(O)c2)[C@@H](OC(=O)c2cc(O)c(O)c(O)c2)[C@@H]1OC(=O)c1cc(O)c(O)c(O)c1)c1cc(O)c(O)c(O)c1` [PENTAGALLOYL GLUCOSE]: the results for the inhibition at 1 µM with Hepatitis C virus [1] and with Hepatitis C virus [3] were 5% and 4.2%, respectively. Also, the inhibition at 10 µM was 40.7% with Hepatitis C virus [2] and 72.3% in the series with Hepatitis C virus [4]. The inhibition at 3 µM in the series with Hepatitis C virus [5] was 22.8%; in the series on Hepatitis C virus [6], 28.9%.
Consider `O=C(O[C@H]1[C@@H]2OC(=O)c3cc(O)c(O)c(O)c3-c3c(cc(O)c(O)c3O)C(=O)OC[C@H]2OC(O)[C@@H]1OC(=O)c1cc(O)c(O)c(O)c1)c1cc(O)c(O)c(O)c1` (stereo not given in full) [Tellimagrandin I], for which the inhibition at 10 µM in series [7] was 15.6%.
